According to paper PMC8385569 (JACC: Basic to Translational Science, 2021):
pEC50: −log10 of the molar value.

Columns and labels:
[1] = tested on: rat myocardial infarction (permanent coronary artery occlusion); assay: Rat MI 5 days, immunohistochemistry of peri-infarct zone; assay type: in vivo; settings: 1 mg/kg, 5 days post-artery ligation
[2] = tested on: mouse permanent coronary artery occlusion model; assay: Mouse MI 28-day treatment, survival and histomorphometry; assay type: in vivo
[3] = tested on: isolated human whole blood; assay: Human blood assay, cytokine and FPR2 mRNA expression; assay type: cell-based; settings: for increase in IL-10 mRNA levels / increase in MCP-1 mRNA versus control: isolated human whole blood; for increase in IL-10 mRNA levels: average
[4] = tested on: mouse myocardial infarction (permanent LAD ligation); assay: Mouse MI early short-term treatment, histology and in situ hybridization; assay type: in vivo; settings: 3 mg/kg, 3 days post MI
Procedure, shortened: (§1)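 Male C57BL/6 mice, 10-12 weeks old, had the LAD permanently occluded by suture under ketamine/xylazine anesthesia and isoflurane ventilation. Test compound, 3 mg/kg, was given by oral gavage once daily, starting 24 hours post MI. Hearts were analyzed about 3 days after occlusion.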

[5] = tested on: HL-60 cells; assay: Oxidative burst assay; assay type: cell-based, human
[6] = tested on: rat myocardial infarction (permanent coronary artery occlusion); assay: Rat MI permanent coronary artery occlusion, 6 weeks; assay type: in vivo; settings: 1 mg/kg once per day
Procedure, shortened: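 Male Sprague Dawley rats, 6-7 weeks old, had permanent coronary artery occlusion by suture under ketamine/xylazine and isoflurane anesthesia. They received test compound at 1 mg/kg once daily for 6 weeks. LV volumes were measured by echocardiography. Terminally, under isoflurane, a 2.5-F conductance catheter was placed in the LV via right carotid cutdown, with parallel-conductance correction.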

[7] = target: T1, human FPR1 (Homo sapiens, UniProt P21462); assay: BRET biosensor signaling, HEK293 cells expressing human FPR1; assay type: cell-based
T1 sequence (P21462 1-350): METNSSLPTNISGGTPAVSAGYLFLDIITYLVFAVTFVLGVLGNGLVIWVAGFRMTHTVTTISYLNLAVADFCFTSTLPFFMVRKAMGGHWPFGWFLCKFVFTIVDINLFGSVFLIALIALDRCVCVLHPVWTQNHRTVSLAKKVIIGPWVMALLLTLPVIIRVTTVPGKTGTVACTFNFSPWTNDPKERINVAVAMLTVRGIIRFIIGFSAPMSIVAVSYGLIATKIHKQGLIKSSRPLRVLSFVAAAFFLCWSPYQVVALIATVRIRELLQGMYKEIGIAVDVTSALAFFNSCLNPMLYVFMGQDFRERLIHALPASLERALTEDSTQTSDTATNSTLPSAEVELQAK

[8] = tested on: noninfarcted rats challenged with LPS; assay: Acute LPS challenge in rat, IL-10; assay type: in vivo; settings: 1 mg/kg
Procedure, shortened: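 Adult male Sprague Dawley rats, 6-7 weeks old, without infarction, were dosed with test compound at 1 mg/kg and challenged with LPS. The read-out was IL-10 induction. Blood compound levels were taken 1.5 to 3 hours after dosing.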

[9] = tested on: mouse myocardial infarction (permanent LAD ligation); assay: Mouse MI early short-term treatment, cardiac flow cytometry; assay type: in vivo; settings: 3 mg/kg, 3 days post MI, mouse heart
Procedure, shortened: as §1

[10] = tested on: rat myocardial ischemia-reperfusion injury; assay: Rat ischemia-reperfusion study, 6 weeks; assay type: in vivo; settings: 1 mg/kg, rat I/R
Procedure, shortened: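 Male Sprague Dawley rats, 6-7 weeks old, underwent coronary ischemia-reperfusion and received test compound at 1 mg/kg for 6 weeks. Hearts were arrested in diastole, removed and mounted on a modified Langendorff apparatus. Passive LV pressure-volume relationships were recorded ex vivo.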

[11] = tested on: isolated human neutrophils; assay: Apoptosis assay of isolated human neutrophils activated with SAA; assay type: cell-based; settings: co-incubation with BMS-986235 and SAA, relative to SAA-only treatment
[12] = tested on: BioGel-elicited peritoneal macrophages; assay: Zymosan phagocytosis assay; assay type: cell-based, mouse
[13] = target: T2, human FPR2 (Homo sapiens, UniProt P25090); assay: BRET biosensor signaling, HEK293 cells expressing human FPR2; assay type: cell-based; settings: Gαi1, Gαi2, Gαi3, GαoA, GαoB biosensors; FPR2 relative to FPR1
T2 sequence (P25090 1-351): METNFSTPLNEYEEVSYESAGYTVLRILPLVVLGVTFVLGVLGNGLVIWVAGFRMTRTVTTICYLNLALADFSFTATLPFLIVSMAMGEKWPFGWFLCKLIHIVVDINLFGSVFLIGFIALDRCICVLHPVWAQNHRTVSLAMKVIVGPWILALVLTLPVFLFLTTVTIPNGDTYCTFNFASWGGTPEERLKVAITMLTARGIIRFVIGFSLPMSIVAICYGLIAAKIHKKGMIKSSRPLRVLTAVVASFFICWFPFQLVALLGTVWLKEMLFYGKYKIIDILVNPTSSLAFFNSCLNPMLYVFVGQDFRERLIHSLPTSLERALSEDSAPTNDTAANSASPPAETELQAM
Procedure, shortened: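 HEK293 cells transiently expressed human FPR1 or FPR2 with Gαi1, Gαi2, Gαi3, GαoA or GαoB BRET biosensors, and test compound was titrated. EC50 came from a nonlinear concentration-response curve fit. Selectivity ratio was FPR2 EC50/FPR1 EC50.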

[14] = tested on: differentiated HL-60 cells; assay: Chemotaxis assay; assay type: cell-based, human
Procedure, shortened: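 In vitro chemotaxis toward test compound was measured in differentiated HL-60 cells: parental, FPR1-deficient and FPR2 KO lines. EC50 came from a nonlinear concentration-response curve.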

Compound: COc1cc(F)c([C@@H]2CNC(=O)[C@H]2NC(=O)Nc2ccccc2)c(F)c1 [BMS-986235, 1-((3S,4R)-4-(2,6-difluoro-4-methoxyphenyl)-2-oxopyrrolidin-3-yl)-3-phenylurea]
- myocardial CD206 levels at peri-infarct zone versus vehicle [1]: relative increases
- myocardial IL-10 levels at peri-infarct zone versus vehicle [1]: relative increases
- mortality over the 4 week study ([2]; 3 mg/kg once a day oral): significant reduction
- reduction of infarct scar size relative to vehicle ([2]; 3 mg/kg, 4 weeks of treatment): ~55%
- increase in IL-10 mRNA levels ([3]; 0.1 μM): 3 fold
- increase in MCP-1 mRNA versus control ([3]; 1 μM): 28 fold
- increase in MCP-1 mRNA versus control ([3]; 10 μM): 54 fold
- increase in IL-10 mRNA levels ([3]; 10 μM): 6 fold
- induction of FPR2 mRNA ([3]; any concentration (0.01-10 µM)): no significant induction
- induction of IL-6 mRNA ([3]; any concentration (0.01-10 µM)): no significant induction
- induction of IL-8 mRNA ([3]; any concentration (0.01-10 µM)): no significant induction
- induction of TNFα mRNA ([3]; any concentration (0.01-10 µM)): no significant induction
- arginase-1 mRNA within peri-infarct border zone, fold vs vehicle [4]: +6.4 fold
- Ymax oxidative burst ([5]; HL-60 FPR1 KO line): 38%
- oxidative burst activity ([5]; HL-60 FPR2 KO line): abolished
- Ymax oxidative burst ([5]; HL-60 cells expressing both receptors): 97%
- pEC50 ([5]; Homo sapiens, HL-60, read-out: EC50 oxidative burst): 6.89
- Infarct Wall Thickness, change vs vehicle [6]: +38%
- LV End Diastolic Volume (echocardiography), change vs vehicle [6]: -26%
- LV End Systolic Volume (echocardiography), change vs vehicle [6]: -29%
- Scar Area, change vs vehicle [6]: -26%
- BRET signal for Gα12 and Gα13 [7]: minimal to no increase
- IL-10 induction [8]: efficacious dose
- number of total macrophages relative to vehicle [9]: unchanged
- ex vivo LV pressure-volume curve vs vehicle [10]: left shifted
- reduction of LV volume at end-diastole [10]: 26%
- reduction of LV volume at end-systole [10]: 42%
- transmural thickness of the infarct wall relative to vehicle [10]: without altering
- viable myocardium at the distal end of the MI [10]: trend toward increased
- % Viable Myocardium across infarct wall, increase vs vehicle ([10]; Mid MI region): 31%
- % Viable Myocardium across infarct wall, increase vs vehicle ([10]; Proximal MI region): 31%
- reduction of percentage of viable neutrophils [11]: 12%
- phagocytosis response above control macrophages ([12]; FPR2 KO-derived peritoneal macrophages): minimal response
- Ymax zymosan phagocytosis ([12]; WT-derived peritoneal macrophages): ~100%
- selectivity ratios (FPR2 EC50/FPR1 EC50) [13]: 164- to 614 fold
- concentrations at which chemotaxis attenuation was observed ([14]; HL-60 FPR1 KO, bell-shaped response): > 120 nM
- enhancement in chemotaxis ([14]; HL-60 FPR2 KO line): no enhancement
